Most compounds without a hit are left out; they make up all but 2.6% or so of the library.
XiGFP reactiv – activators of inactive X chromosome reactivation, primary screen, imaging, XiGFP fibroblasts, GFP high-content imaging, set 2 | XiGFP mouse fibroblasts, % GFP-positive cells imaging, 3 d; cells co-treated with 5-aza-dC sensitizer; scaled so ellipticine positive control = 100% | activation, % at 7.58 µM | hit rate 0.055% among 360,000;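 active means mean normalized replicate activation at least 10% and every replicate at or above 10%; inconclusive means only one of the two criteria met; inactive means mean below 10% and not all replicates reach 10%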;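 further: 0% = median of on-plate neutral control wells and 100% = ellipticine 6 µM median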
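Schedule: 3 d treatment, 15 min room-temperature fixation; system: 68-5-11 XiGFP fibroblast line; buffer or medium: DMEM plus 5-aza-dC sensitizer; control set: ellipticine 6 µM positive control; compound: one concentration, pinned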
Ecoli rRNA inh – reduced GFP signal of wild-type E. coli, primary screen, bacterial rRNA inhibitor project, GFP/RFP fluorescence, OD600, single point; E. coli WT GFP vs humanized-ribosome RFP mutants, 24 h; hits give low values; DMSO median 0, no signal -100; GFP signal change (wild-type ribosome), % (concentration not given with the values); hit rate 1.6% among 350,000;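 active means significant combined selectivity score with lowered wild-type GFP, culture density cut under 30%, mutant RFP and density less affected; inactive means any of these conditions unmet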
SR-BI uptake up – activators of SR-BI mediated DiI-HDL uptake, primary screen, ldlA[mSR-BI] CHO cells, DiI fluorescence; 3 h; 100 = double the neutral-control signal; activation, % at 12.5 µM; hit rate 0.096% among 320,000;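 active means mean replicate activation of at least 60% and every replicate at or above 60%; inconclusive means mean or all-replicate condition met, but not both; inactive means mean below 60% and not all replicates reaching 60%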;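 further: 0% = median plate neutral-control signal and 100% = twice that signal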
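material = CHO ldlA[mSR-BI] cells | medium = Ham's F12 with 0.5% BSA, HEPES 25 mM, pH 7.4 | reagent = fluorescent DiI-HDL, 10 µg/mL final | compound dosing = single-point compound dose | incubation = 3 h, 37 °C | measured by = bottom-read fluorescence, 550/595 nm | measure = HDL uptake via cellular fluorescence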
PvdQ acylase – P. aeruginosa PvdQ acylase inhibitors, primary screen, biochemical, fluorescence, plate reader and imaging, single point | AID 488965, 2010 | purified PvdQ acylase | PvdQ acylase [Pseudomonas aeruginosa LESB58] | inhibition, % at 10 µM | hit rate 0.063% among 340,000; in the data active means inhibition above about 30%, passing the limit was not always enough; inconclusive means no clear call, values can overlap the other calls;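 further: 0% = vehicle neutral wells and 100% = reference inhibitor wells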
SR-BI HDL uptake – inhibitors of SR-BI mediated HDL lipid uptake, primary screen, ldlA[mSR-BI] cells, fluorescence, single point; Scavenger receptor class B member 1 (Mus musculus), Q61009; ldlA[mSR-BI] CHO cells, DiI-HDL uptake fluorescence, 3 h; inhibition, % at 12.5 µM; hit rate 0.96% among 320,000; AID 488896, 2010;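 active means mean replicate inhibition of at least 70% and a set share of replicates each scoring 70 or more; inconclusive means meets just one of the two criteria; inactive means fails both criteria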;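 further: 0% = median of neutral control wells and 100% = median of positive control wells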
dFosB activator – activators of delta FosB homodimer, primary screen, biochemical, fluorescence polarization, TAMRA-CDK5 oligo, single point | purified delta FosB; percent of positive-control signal above neutral wells | activation, % at 25 µM | hit rate 0.99% among 340,000;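 active means mean activation above about 17%, with every replicate also reaching it, limit read from the data, passing the limit was not always enough; inconclusive means only one of the two conditions met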
Target sequence (P13346 whole entry, looked up): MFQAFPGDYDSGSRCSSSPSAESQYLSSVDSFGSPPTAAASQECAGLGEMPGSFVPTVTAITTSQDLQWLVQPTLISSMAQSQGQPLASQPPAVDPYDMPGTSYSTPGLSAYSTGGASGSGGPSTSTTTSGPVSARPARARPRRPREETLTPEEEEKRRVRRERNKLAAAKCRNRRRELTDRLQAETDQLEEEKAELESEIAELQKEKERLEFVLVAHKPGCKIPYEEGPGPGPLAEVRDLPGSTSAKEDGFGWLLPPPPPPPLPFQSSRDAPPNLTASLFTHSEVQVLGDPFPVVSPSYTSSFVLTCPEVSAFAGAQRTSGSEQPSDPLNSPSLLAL
AID977621 – growth inhibition of wild-type GFP E. coli, dose response, H69 mutant RFP, cherry-pick; shares compounds with Ecoli rRNA inh; E. coli wild-type GFP strain growth, fluorescence, 24 h; activity change, negative = inhibition at 50 µM; 1,900 tested, under 10 active; AID 977621, 2014;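 active means Wild-type ribosome reporter drop at least double the humanized mutant ribosome reporter drop, growth loss under a set limit; inconclusive means no clear call, values can overlap the other calls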;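 further: wild-type GFP and H69 mutant RFP strains grown together 50/50 in each well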
AID977628 – E. coli growth inhibition, wild-type GFP versus h24 humanized RFP strain, dose response, h24 mutant RFP vs wild-type GFP, cherry-pick | shares compounds with Ecoli rRNA inh | E. coli WT GFP strain growth, fluorescence, 24 h | activity change, negative = inhibition at 50 µM | 1,900 tested, under 10 active | AID 977628, 2014;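 active means compound lowering the normal-ribosome reporter at least twice as much as the humanized-ribosome reporter, growth loss under a set limit; inconclusive means no clear call, values can overlap the other calls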;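 further: wild-type GFP and h24 humanized RFP strains co-cultured 1 to 1 per well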
An asterisk follows results filed as active.

What do the screens show for `C[C@]12CCC(=O)C[C@H]1CC[C@@H]1[C@@H]2CC[C@]2(C)C(=O)CC[C@@H]12`?
Ecoli rRNA inh: -27*; SR-BI uptake up: 1; PvdQ acylase: -12; SR-BI HDL uptake: -1; dFosB activator: -3; AID977628: inconclusive

What do the screens show for `COc1ccc(C2CN(C)CC2C(=O)c2ccc(C)cc2)cc1Cl` (configuration not stated)?
XiGFP reactiv: 0; Ecoli rRNA inh: -28*; SR-BI uptake up: 4; PvdQ acylase: -14; SR-BI HDL uptake: -4; dFosB activator: -10; AID977621: inconclusive; AID977628: inconclusive

Results for O=C(c1cc(-c2ccccc2)nc2ccccc12)N1CCC2(CC1)OCCO2 ?
Ecoli rRNA inh: -8; SR-BI uptake up: -11; PvdQ acylase: -7; SR-BI HDL uptake: 11; dFosB activator: -7

What do the screens show for `Cc1c(-c2cccc(Cl)c2)nc2ccccc2c1C(=O)N1CCC2(CC1)OCCO2`?
XiGFP reactiv: 0; Ecoli rRNA inh: -23*; SR-BI uptake up: 13; PvdQ acylase: -4; SR-BI HDL uptake: -13; dFosB activator: -6; AID977628: inconclusive

What do the screens show for `COc1cc(/C=C/c2nc3ccccc3c(=O)n2-c2ccccc2O)ccc1O`?
XiGFP reactiv: 0; Ecoli rRNA inh: -28; SR-BI uptake up: -19; PvdQ acylase: -12; SR-BI HDL uptake: 19; dFosB activator: -13

How did O=C(c1ccc(Cl)cc1)C1CCCN(Cc2cccc3cnccc23)C1 (configuration not stated) do in these assays?
XiGFP reactiv: -1; Ecoli rRNA inh: -25*; PvdQ acylase: -6; dFosB activator: -2; AID977628: inconclusive

What do the screens show for `CN1CCC(c2c[nH]c3ccccc23)C1` (configuration not stated)?
XiGFP reactiv: 0; Ecoli rRNA inh: -23*; SR-BI uptake up: 21; PvdQ acylase: 6; SR-BI HDL uptake: -21; dFosB activator: -2; AID977621: -7.4; AID977628: inconclusive

Results for O=c1[nH]c(=S)n(-c2ccccc2)c(O)c1C=NCc1ccccn1 ?
XiGFP reactiv: 0; Ecoli rRNA inh: 17

What do the screens show for `O=C(c1cccc(Cl)c1)C1CCCN(Cc2cccc3cnccc23)C1` (configuration not stated)?
XiGFP reactiv: 0; Ecoli rRNA inh: -52; SR-BI uptake up: 10; PvdQ acylase: -12; SR-BI HDL uptake: -10; dFosB activator: -7

Results for c1ccc(Nc2ccc3ccccc3c2)cc1 ?
Ecoli rRNA inh: -24*; SR-BI uptake up: -17; PvdQ acylase: 0; SR-BI HDL uptake: 17; dFosB activator: -5; AID977621: 1.9; AID977628: -2.2

What do the screens show for `COc1ccc(CN2CCCC(C(=O)c3cccc(Cl)c3)C2)cc1` (configuration not stated)?
XiGFP reactiv: 0; Ecoli rRNA inh: -13; SR-BI uptake up: 20; PvdQ acylase: -28; SR-BI HDL uptake: -20; dFosB activator: -10
